Screens as filed in PubChem BioAssay.
Only some compounds are listed: those with a hit (about 1.8% of all), similar ones and a draw of the others.
NPY2 pot ag: NPY-Y2 potentiators or agonists, primary screen, cell-based | cells expressing NPY-Y2, potentiator/agonist read-out | AID 1359, 2008 | Neuropeptide Y receptor type 2 (Homo sapiens), P49146 | 220,000 tested, 0.45% active | activation, % at 3.6 µM; in the data active means activation above about 27%;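 further: cells stimulated with NPY near EC25 plus isoproterenol at EC100; 0% = vehicle plus submaximal agonist and 100% = vehicle plus saturating agonist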
Target sequence (P49146 whole entry, looked up): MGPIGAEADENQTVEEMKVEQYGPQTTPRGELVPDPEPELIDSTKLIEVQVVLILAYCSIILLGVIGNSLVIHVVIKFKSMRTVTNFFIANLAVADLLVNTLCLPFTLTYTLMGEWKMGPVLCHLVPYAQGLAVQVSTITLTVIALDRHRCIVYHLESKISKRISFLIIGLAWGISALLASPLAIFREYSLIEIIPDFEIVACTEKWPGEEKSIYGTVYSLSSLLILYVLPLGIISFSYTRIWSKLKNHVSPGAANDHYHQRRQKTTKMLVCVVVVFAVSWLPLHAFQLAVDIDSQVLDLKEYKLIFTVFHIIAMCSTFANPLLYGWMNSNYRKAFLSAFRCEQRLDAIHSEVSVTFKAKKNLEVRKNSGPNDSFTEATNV
NPY1 pot ag: NPY-Y1 receptor potentiators or agonists, primary screen, cell-based. Neuropeptide Y receptor type 1 (Homo sapiens), P25929. NPY-Y1 expressing cells, potentiator/agonist activation. activation, % at 3.6 µM. AID 1304, 2008. 220,000 tested, 0.37% active; in the data active means activation above about 33%, passing the limit was not always enough;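 further: cells stimulated with NPY at EC10 then isoproterenol at EC100; 0% = low agonist plus stimulus and 100% = saturating agonist plus stimulus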
NPY Y1 blocker: NPY-Y1 receptor antagonists, primary screen, cell-based; HEK293-CNG Y1 cells, membrane potential fluorescence; NPY at EC95, then isoproterenol; inhibition, % at 3.6 µM; 200,000 tested, 1% active; AID 1040, 2008;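 active means inhibition above the campaign mean inhibition of all tested compounds plus 3 SD, cut at about 20% in these data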;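 further: 0% = DMSO wells given NPY plus isoproterenol and 100% = isoproterenol alone without NPY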
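System: HEK293 cells with Y1 receptor plus CNG channel / Probe or stimulus: NPY 25 nM then isoproterenol 1 µM plus Ro 20-1724 25 µM / Compound: one concentration, 3.6 µM, in 0.4% DMSO / Schedule: compound incubation 1 h at room temperature, readout 45 min post-stimulation / Measured by: membrane potential fluorescence / Read-out: % inhibition of NPY effect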
NPY Y2 blocker: NPY-Y2 receptor antagonists, primary screen, cell-based | NPY-Y2 expressing cells, antagonist mode | inhibition, % at 2.7 µM | Neuropeptide Y receptor type 2 (Homo sapiens), P49146 | 140,000 tested, 0.99% active; in the data active means inhibition above about 17%;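 further: 0% = vehicle with agonist challenge and 100% = reference antagonist with challenge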
An asterisk follows results filed as active; x = no result given.

SMILES | NPY2 pot ag | NPY1 pot ag | NPY Y1 blocker | NPY Y2 blocker
Cc1c(O)c(CN2CCCC2)cc2c1oc(=O)c1ccccc12 | 57* | 65* | -17 | 2
COc1ccc(S(=O)(=O)N2CCN(CCO)CC2)cc1-c1nnc2c3ccccc3c(C)nn12 | -2 | -3 | 0 | 10
O=c1c2ccccc2nc(-c2ccco2)n1Cc1ccccc1 | 6 | -2 | 2 | 4
Clc1ccc(NC2=NCCCCC2)cc1 | 10 | 7 | 46* | 1
O=C(NC1CCCC1)C(c1cccs1)N(Cc1ccco1)C(=O)Cn1nnc(-c2cccs2)n1 (stereo not given) | -20 | -28 | 6 | 9
CCC(CC)NC(=O)c1oc2ccccc2c1COc1ccccc1 | 1 | -7 | 32* | 26*
CCN(CC)c1ccc(/C=N/NC(=O)c2cccc(S(=O)(=O)Nc3ccccc3OC)c2)c(O)c1 | 35* | 47* | -9 | -1
N#CC1=C(N)Oc2n[nH]c(-c3ccccc3)c2C1c1ccsc1 (stereo not given) | -26 | -17 | 36* | 12
O=C(CSc1nnc(-c2ccccc2)n1-c1ccccc1)c1cccs1 | 31* | 49* | -2 | 5
Cc1cc(C)n2ncc(C(=O)NC3CCCCC3)c2n1 | 3 | 9 | 3 | x
CC(Nc1nc(-c2ccccc2)nc2ccccc12)c1ccccc1 (stereo not given) | -3 | -14 | 3 | x
COCC1CCCN(Cc2cn(-c3ccccc3)nc2-c2ccc3c(c2)OCO3)C1 (stereo not given) | 96* | 65* | 6 | x
CC1CCN(c2ccccc2NC(=S)NC(=O)c2ccco2)CC1 | -25 | -48 | 35* | 12
Cc1ccccc1CC1(CO)CCCN(Cc2nc(-c3cccs3)oc2C)C1 (stereo not given) | -8 | -18 | 12 | x
CCOc1ccc2c(c1)sc(N)[n+]2Cc1cc(C)cc2cccnc12 | -13 | -69 | 52* | 42*
CCC(=O)Nc1cccc(-c2nc3ccccc3o2)c1 | 4 | 20 | 9 | 2
COc1ccc(C(CNC(=O)c2cc3ccccc3cc2OC)N2CCCC2)cc1 (stereo not given) | -30 | -35 | 28* | 18*
CC1=CC(=O)c2ccccc2C1=O | 1 | 2 | -3 | 1
CCCn1c(SCC(=O)N2CCN(c3ccccc3)CC2)nc2ccccc2c1=O | -23 | -28 | 21* | 19*
O=C(CN1CCN(C(=O)C2COc3ccccc3O2)CC1)Nc1ccccc1 (stereo not given) | -11 | 4 | x | x
CN(C1=C(N2CCCCC2)C(=O)c2ccccc2C1=O)c1ccccc1 | 37* | 44* | -5 | -14
O=C(COc1ccc2ccccc2c1)Nc1ccc2c3c(cccc13)CC2 | 5 | -3 | 10 | 21*
Cn1c(=O)c2c(O)c(C=Nc3ccc(F)cc3)c(=O)n(C)c2n(C)c1=O | -2 | 15 | x | x
CCOc1ccccc1CN1CCN(Cc2ccc(C)o2)CC1CCO (stereo not given) | -17 | -21 | 1 | x
O=C(c1ccco1)N(CCCN1CCOCC1)c1nc(-c2ccc(Cl)cc2)cs1 | -23 | -44 | 41* | 30*
SMILES | NPY2 pot ag | NPY1 pot ag | NPY Y1 blocker | NPY Y2 blocker
Cc1c(Cc2c(Cl)cccc2Cl)c(=O)ccn1C(C)c1ccccc1 (stereo not given) | 2 | -5 | 20 | 22*
Cc1cccc(-n2c(C)cc(C)c(C#N)c2=O)c1 | 9 | 9 | 0 | x
Cn1c([N+](=O)[O-])cnc1N1CCN(c2nncs2)C1=O | 18 | 3 | x | x
COc1ccc(CC(=O)Nc2nc3ccccc3[nH]2)cc1 | -6 | 7 | x | x
CC(C)CCn1c(Cl)nc2c1c(=O)n(C)c(=O)n2C | 8 | -4 | -3 | 3
O=C(COc1ccc(/C=N/NC(=O)C(=O)N2CCCCC2)cc1)Nc1ccccc1Cl | 9 | 8 | -1 | x
COc1ccccc1CC(=O)Nc1ccc(-c2noc(COc3ccc(Br)cc3)n2)cc1 | -9 | -8 | 15 | 7
O=C(NC(NC(=S)Nc1ccc(Cl)cc1Cl)C(Cl)(Cl)Cl)c1cccc([N+](=O)[O-])c1 (stereo not given) | 56* | 56* | 5 | -1
CCOC(=O)c1c(C)oc(NC(=O)CCl)c1C(=O)OCC | -12 | -6 | -1 | x
CCOC(=O)Cn1c(=O)oc2cc(S(=O)(=O)NCc3ccccn3)ccc21 | 3 | 0 | 0 | 1
Nc1ccc(O)c2c1C(=O)c1ccccc1C2=O | 57* | 54* | -10 | -6
Cn1nc([N+](=O)[O-])nc1Oc1ccc(C(C)(C)C)cc1 | 3 | -6 | 2 | 1
O=C(OCC(=O)c1c[nH]c2ccccc12)c1ccc(Br)o1 | 70* | 63* | -3 | 1
CC(C)NCC(O)COc1ccc(Br)cc1 (stereo not given) | 54* | 75* | -8 | x
O=C(NC1CCCCC1)C(c1ccccc1F)N(Cc1ccco1)C(=O)Cn1nnc2ccccc21 (stereo not given) | -35 | -84 | 72* | 57*
Cc1cc(C)c2nc(N3CCN(C)CC3)c(C#N)cc2c1 | -48 | -86 | 52* | 26*
CCN(CC)S(=O)(=O)c1cccc2cccnc12 | 3 | 10 | 1 | -2
CN(C(=O)c1ccc2c(c1)OCO2)C1(C(=O)NC2CCCCC2)CCCCC1 | 5 | 12 | 17 | 14
Cc1nc(C)c(Oc2cccc(C(F)(F)F)c2)c(=O)[nH]1 | -1 | 9 | x | x
CCOC(=O)c1c(-c2ccccc2)oc2ccc(O)c(CN(C)C)c12 | -35 | -49 | 22* | 25*
COCc1c(C(=O)OC/C(O)=C(\C#N)c2nc3ccccc3[nH]2)oc2ccccc12 | -23 | -10 | 20* | x
CCOc1ccc(NC(=O)CCC(=O)NNC(=O)Nc2ccc(Cl)cc2)cc1 | 7 | -2 | -5 | x
O=C(N/N=C/C1CC2CCC1C2)c1ccc2c(c1)OCO2 (stereo not given) | 17 | -3 | 6 | -1
C(=N\Nc1nc2ccccc2[nH]1)/c1c[nH]c2ccccc12 | 34* | 44* | -6 | 0
CCN(CC)C(=O)C(C)N(C#N)c1nc(C)cc(C)n1 (stereo not given) | 105* | 114* | -12 | 0
